The values that follow come from PMC11843194 (Experimental and Therapeutic Medicine, 2025).

Where two headings read alike, the source gives them in different places.

Data set [1] is classed as in vivo, human. In a few lines:
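Routine TDM of trough serum sunitinib and N-desethyl sunitinib in one patient, reported as total concentration (the sum of both); the clinical target trough is 50-100 ng/ml. Sampling: immediately before dasatinib and on days 7, 32, 70 and 84. Sunitinib was given orally at 14 days on/7 days off: 50 mg/day, 37.5 mg/day from day 18, then 50/37.5 mg/day alternately from day 81.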

Data set [2] relates to chronic myeloid leukemia (CML). The data set can be described thus: Response of chronic myeloid leukemia to dasatinib in the patient. The format is in vivo, human. Conditions: day 154 after starting dasatinib; BCR::ABL1^IS≤1%. The gist of the method:
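Patient with chronic-phase CML took oral dasatinib at 60 mg/day from day 1. Cytogenetic response was defined as BCR::ABL1IS≤1% and assessed on day 154.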

The conditions of data set [3]: cited from earlier work.
The format of data set [4] is in vivo, human. In a few lines:
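Serum from the patient was taken 8 h after dasatinib dosing, using the residue of samples drawn for sunitinib TDM, and assayed later by LC-MS/MS (LLOQ 0.5 ng/ml). Samples were from days 7, 32 and 84. Oral dasatinib was given at 60 mg/day, then 50 mg/day from day 28, alongside sunitinib; esomeprazole magnesium was a concomitant drug.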
The source holds these as a separate data set.

Another data set relates to CYP3A4. To be noted: cited from earlier work.
For data set [5] the following is noted: rats; ketoconazole combined with sunitinib; cited from earlier work.
The next data set in a line: Adverse events. Conditions: day -30; sunitinib 50 mg/day alone. Type of data set: in vivo, human. The gist of the method:
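Single patient with metastatic renal cell carcinoma on oral sunitinib monotherapy, 14 days on/7 days off, before dasatinib started (day 1). Adverse events graded by CTCAE. Hand-foot skin reaction was managed with heparinoid cream and diarrhea with bifidobacterial powder.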

For data set [6], the system named is metastatic renal cell carcinoma (mRCC). The data set can be described thus: Course of metastatic renal cell carcinoma under sunitinib in the patient. Type of data set: in vivo, human. Conditions: day 186; led to change from sunitinib to axitinib.
For data set [7] the following is noted: clinical practice, sum of sunitinib and N-desethyl sunitinib; cited from earlier work.
Where [8] appears, read: day 7, sunitinib 50 mg/day with dasatinib 60 mg/day.
Setting [9] is: day 32, sunitinib 37.5 mg/day with dasatinib 50 mg/day.
Setting [10] is: day 84, sunitinib 50.0 and 37.5 mg/day alternately with dasatinib 50 mg/day.
[11] abbreviates: immediately before starting dasatinib, sunitinib 50 mg/day alone, 14 days on/7 days off.

For the compound `CCNCCNC(=O)c1c(C)[nH]c(/C=C2\C(=O)Nc3ccc(F)cc32)c1C` [N-desethyl sunitinib], the trough serum concentration in data set [1] (setting [8]) worked out at 12.2 ng/mL; in [1] (setting [9]), 4.7 ng/mL; in [1] (setting [10]), 7.4 ng/mL; in data set [1] (setting [11]), 13.7 ng/mL.
`Cc1nc(Nc2ncc(C(=O)Nc3c(C)cccc3Cl)s2)cc(N2CCN(CCO)CC2)n1` [dasatinib]: the “response for CML” value in data set [2] is “complete cytogenetic response”. Moreover, the solubility entry in [3] is “pH-dependent”. The dasatinib serum concentration amounted to 1.16 ng/mL in data set [4] (day 7, 8 h after administration, dasatinib 60 mg/day with sunitinib) and 2.75 ng/mL in data set [4] (day 84, 8 h after administration, dasatinib 50 mg/day with sunitinib). This compound yielded a concentration at 8 h in [4] (male, human, serum, oral, 50 mg/day) of 3 ng/mL. In addition, the “effect of dasatinib combination on sunitinib serum concentration” value in data set [1] (day 7 versus before dasatinib, sunitinib 50 mg/day) is “no change”. The CYP3A4 inhibition entry in the data set with CYP3A4 is on record as “moderate”.
For `CC(=O)N1CCN(c2ccc(OCC3COC(Cn4ccnc4)(c4ccc(Cl)cc4Cl)O3)cc2)CC1` (centres unmarked) [ketoconazole], the “effect of combination on the concentration of sunitinib” value in data set [5] is on record as “significantly increased”.
For `CCN(CC)CCNC(=O)c1c(C)[nH]c(/C=C2\C(=O)Nc3ccc(F)cc32)c1C` [sunitinib], in “Adverse events”, the “diarrhea, CTCAE grade” value worked out at 1. In addition, the “hand-foot skin reaction (HFSR), CTCAE grade” value in the data set “Adverse events” amounted to 1. The “course of RCC metastases” value in data set [6] is “pancreatic and left adrenal metastases were enlarged”. The trough serum concentration was found to be 64.9 ng/mL in [1] (setting [8]), 28.6 ng/mL in data set [1] (setting [9]), 38.7 ng/mL in data set [1] (setting [10]) and 63.7 ng/mL in data set [1] (setting [11]). For the same compound, in [7], the “target trough concentration as total sunitinib concentration” value was 50 to 100 ng/mL.
